Where two headings read alike, the source gives them in different places.
Key:
Caco-2 cell monolayers [1] = test: Dioxin transport and cellular association in dynamic gut-on-a-chip model; type: in vitro ADME, human; conditions: 24 h; for Mass balance (sum of AP, BL compartments and cellular fraction): Chip, 0.2 ng/mL each congener, n = 3
Outline: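 Caco-2 seeded at 75 000 cells per cm2 on a porous polyester membrane clamped between glass slides. Cells attached 72 h without flow, then both sides were perfused 7 days at 25 μL h−1 with 10 mM-bicarbonate DMEM+ at 37 °C. Apical medium then carried 17 congeners (0.2 ng mL−1 each, 1% DMSO) for 24 h. Compartment eluents, hexane rinses and trypsinised, freeze–thaw-lysed cells were analysed by GC-HRMS.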

Caco-2 cell monolayers [2] = test: Dioxin transport and cellular association in static Transwell model; type: in vitro ADME, human; conditions: 24 h; for Mass balance (sum of AP, BL compartments and cellular fraction): Transwell, 0.2 ng/mL mixture, n = 3
Outline: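 Caco-2 seeded at 40 000 cells per cm2 on 12-well polyester Transwell inserts (0.4 μm pores, 1.12 cm2) in DMEM+, with medium changed every other day for 21 days. Apical side received DMEM+ with 0.2 ng mL−1 dioxin mixture (1% DMSO); basolateral side received plain DMEM+; exposure 24 h. Both compartments' medium, hexane rinses and trypsinised, freeze–thaw-lysed cells were analysed by GC-HRMS.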

[3] = predicted; octanol/water; cited from earlier work
Caco-2 cell monolayer = conditions: 24 h; 2.5 nM 2,3,7,8-TCDD; cited from earlier work
Caco-2 cells = conditions: 90 minutes exposure to 3.4 × 10^−2 μCi mL^−1 U-14C-TCDD; cited from earlier work
[4] = cited from earlier work
[5] = dynamic model (chip), 0.2 ng/mL
[6] = static model (Transwell), 0.2 ng/mL

Clc1cc2c(c(Cl)c1Cl)Oc1c(Cl)c(Cl)c(Cl)c(Cl)c1O2 [1,2,3,4,6,7,8-HpCDD]
Mass balance (sum of AP, BL compartments and cellular fraction) (Caco-2 cell monolayers [1]): 97 ± 7%
Mass balance (sum of AP, BL compartments and cellular fraction) (Caco-2 cell monolayers [2]): 83 ± 2%

Clc1cc2c(oc3c(Cl)c(Cl)c(Cl)c(Cl)c32)c(Cl)c1Cl [1,2,3,4,6,7,8-HpCDF]
Mass balance (sum of AP, BL compartments and cellular fraction) (Caco-2 cell monolayers [1]): 97 ± 5%
log P [3]: 7.9
Mass balance (sum of AP, BL compartments and cellular fraction) (Caco-2 cell monolayers [2]): 93 ± 1%

Clc1cc2oc3c(Cl)c(Cl)c(Cl)c(Cl)c3c2c(Cl)c1Cl [1,2,3,4,7,8,9-HpCDF]
Mass balance (sum of AP, BL compartments and cellular fraction) (Caco-2 cell monolayers [1]): 97 ± 7%
Mass balance (sum of AP, BL compartments and cellular fraction) (Caco-2 cell monolayers [2]): 83 ± 2%

Clc1cc2oc3c(Cl)c(Cl)c(Cl)c(Cl)c3c2cc1Cl [1,2,3,4,7,8-HxCDF]
Mass balance (sum of AP, BL compartments and cellular fraction) (Caco-2 cell monolayers [1]): 97 ± 7%
log P [3]: 6.9
Mass balance (sum of AP, BL compartments and cellular fraction) (Caco-2 cell monolayers [2]): 85 ± 2%

Clc1cc2c(c(Cl)c1Cl)Oc1cc(Cl)c(Cl)c(Cl)c1O2 [1,2,3,6,7,8-HxCDD]
Mass balance (sum of AP, BL compartments and cellular fraction) (Caco-2 cell monolayers [1]): 92 ± 5%
log P [3]: 7.4
Mass balance (sum of AP, BL compartments and cellular fraction) (Caco-2 cell monolayers [2]): 92 ± 1%

Clc1cc2c(oc3cc(Cl)c(Cl)c(Cl)c32)c(Cl)c1Cl [1,2,3,6,7,8-HxCDF]
Mass balance (sum of AP, BL compartments and cellular fraction) (Caco-2 cell monolayers [1]): 94 ± 5%
log P [3]: 6.9
Mass balance (sum of AP, BL compartments and cellular fraction) (Caco-2 cell monolayers [2]): 93 ± 1%

Clc1cc2c(c(Cl)c1Cl)Oc1c(cc(Cl)c(Cl)c1Cl)O2 [1,2,3,7,8,9-HxCDD]
Mass balance (sum of AP, BL compartments and cellular fraction) (Caco-2 cell monolayers [1]): 93 ± 5%
Relative amount in the cellular fraction (of total exposure) (Caco-2 cell monolayers [1]; [5]): 33%
log P [3]: 7.4
Mass balance (sum of AP, BL compartments and cellular fraction) (Caco-2 cell monolayers [2]): 93 ± 1%
Relative amount in the cellular fraction (of total exposure) (Caco-2 cell monolayers [2]; [6]): 22.5%

Clc1cc2oc3cc(Cl)c(Cl)c(Cl)c3c2c(Cl)c1Cl [1,2,3,7,8,9-HxCDF]
Mass balance (sum of AP, BL compartments and cellular fraction) (Caco-2 cell monolayers [1]): 91 ± 6%
log P [3]: 7.4
Mass balance (sum of AP, BL compartments and cellular fraction) (Caco-2 cell monolayers [2]): 84 ± 2%

Clc1cc2c(oc3c(Cl)c(Cl)c(Cl)cc32)c(Cl)c1Cl [2,3,4,6,7,8-HxCDF]
Mass balance (sum of AP, BL compartments and cellular fraction) (Caco-2 cell monolayers [1]): 97 ± 7%
log P [3]: 7.1
Mass balance (sum of AP, BL compartments and cellular fraction) (Caco-2 cell monolayers [2]): 87 ± 2%

Clc1cc2c(cc1Cl)Oc1cc(Cl)c(Cl)cc1O2 [2,3,7,8-TCDD, 2,3,7,8-tetrachlorodibenzo-p-dioxin]
Mass balance (sum of AP, BL compartments and cellular fraction) (Caco-2 cell monolayers [1]): 85 ± 5%
Relative amount in the cellular fraction (of total exposure) (Caco-2 cell monolayers [1]; [5]): ~56%
Transport across the monolayer (basal side compared to total exposed amount) (Caco-2 cell monolayers [1]; [5]): 3%
Transported across the Caco-2 cell monolayer (Caco-2 cell monolayer): 15%
Mass balance (sum of AP, BL compartments and cellular fraction) (Caco-2 cell monolayers [2]): 81 ± 2%
Relative amount in the cellular fraction (of total exposure) (Caco-2 cell monolayers [2]; [6]): approximately 39%
Transport across the monolayer (basal side compared to total exposed amount) (Caco-2 cell monolayers [2]; [6]): 3%
Apical concentration transported to the basal compartment (Caco-2 cells): less than 1.5%
Steady-state cellular association (Caco-2 cells): approximately 13%

Clc1ccc(-c2cc(Cl)c(Cl)cc2Cl)cc1Cl [#118]
log P [4]: > 5

Clc1cc(Cl)c(-c2cc(Cl)c(Cl)cc2Cl)cc1Cl [#153]
log P [4]: > 5

Clc1cc(Cl)c(-c2cc(Cl)c(Cl)c(Cl)c2Cl)cc1Cl [#180]
log P [4]: > 5

Clc1ccc(Cl)c(-c2cc(Cl)ccc2Cl)c1 [PCB#52]
log P [4]: > 5

— paper PMC9086222 (RSC Advances, 2018)
